ChEMBL document CHEMBL3124927, “New C(4)- and C(1)-derivatives of furo[3,4-c]pyridine-3-ones and related compounds: evidence for site-specific inhibition of the constitutive proteasome and its immunoisoform” (Bioorg Med Chem Lett, 2014)
Calls of active or inactive are those of the source. The rule behind the calls is not given here.

Assays:
[1] = Inhibition of 20s constitutive proteasome beta 5 subunit chymotrypsin-like activity in rabbit erythrocytes using Suc-LLVY-AMC as substrate incubated for 15 mins prior to substrate addition measured after 45 mins by fluorescence assay; type: cell-based, Oryctolagus cuniculus
Method in brief: (§1)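 Purified rabbit erythrocyte constitutive 20S fraction, 0.27 nM enzyme, pre-incubated 15 min with or without inhibitor before substrate addition. Buffer pH 7.5: 20 mM Tris, 1 mM DTT, 10% glycerol, 0.02% (w/v) SDS. Fluorescence read-out. IC50 is from a percent inhibition versus concentration plot, fitted with a Hill-type equation.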

Oryctolagus cuniculus [2] = organism: Oryctolagus cuniculus; assay: Inhibition of 20s constitutive proteasome beta 1 subunit caspase-like activity in rabbit erythrocytes using Z-LLE-betaNA as substrate at 100 uM incubated for 15 mins prior to substrate addition measured after 45 mins by fluorescence assay relative to control; type: cell-based; method in brief: as §1
[3] = molecular target: Cathepsin B (Homo sapiens) (UniProt P07858); assay: Inhibition of human cathepsin B using Z-RR-AMC as substrate by fluorescence assay
Method in brief: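 Human cathepsin B fraction, Z-RR-AMC substrate, at 37 °C in 352 mM KH2PO4, 48 mM Na2HPO4, 1 mM EDTA, 1 mM DTT, pH 6. Fluorescence read-out. IC50 is from percent inhibition versus inhibitor concentration.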

[4] = Inhibition of 20s constitutive proteasome beta 2 subunit trypsin-like activity in rabbit erythrocytes using Boc-LRR-AMC as substrate incubated for 15 mins prior to substrate addition measured after 45 mins by fluorescence assay; type: cell-based, Oryctolagus cuniculus
Method in brief: (§2)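 Purified rabbit erythrocyte constitutive 20S fraction, 0.27 nM enzyme, pre-incubated 15 min with or without inhibitor, then Boc-LRR-AMC added. Buffer at pH 7.5. Fluorescence read-out. IC50 is from a plot of percent inhibition against inhibitor concentration, Hill-equation fit.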

[5] = molecular target: T1, Calpain-1 catalytic subunit (Homo sapiens) (UniProt P07384); assay: Inhibition of human calpain-1 using Suc-LLVY-AMC as substrate by fluorescence assay
T1 sequence (whole entry): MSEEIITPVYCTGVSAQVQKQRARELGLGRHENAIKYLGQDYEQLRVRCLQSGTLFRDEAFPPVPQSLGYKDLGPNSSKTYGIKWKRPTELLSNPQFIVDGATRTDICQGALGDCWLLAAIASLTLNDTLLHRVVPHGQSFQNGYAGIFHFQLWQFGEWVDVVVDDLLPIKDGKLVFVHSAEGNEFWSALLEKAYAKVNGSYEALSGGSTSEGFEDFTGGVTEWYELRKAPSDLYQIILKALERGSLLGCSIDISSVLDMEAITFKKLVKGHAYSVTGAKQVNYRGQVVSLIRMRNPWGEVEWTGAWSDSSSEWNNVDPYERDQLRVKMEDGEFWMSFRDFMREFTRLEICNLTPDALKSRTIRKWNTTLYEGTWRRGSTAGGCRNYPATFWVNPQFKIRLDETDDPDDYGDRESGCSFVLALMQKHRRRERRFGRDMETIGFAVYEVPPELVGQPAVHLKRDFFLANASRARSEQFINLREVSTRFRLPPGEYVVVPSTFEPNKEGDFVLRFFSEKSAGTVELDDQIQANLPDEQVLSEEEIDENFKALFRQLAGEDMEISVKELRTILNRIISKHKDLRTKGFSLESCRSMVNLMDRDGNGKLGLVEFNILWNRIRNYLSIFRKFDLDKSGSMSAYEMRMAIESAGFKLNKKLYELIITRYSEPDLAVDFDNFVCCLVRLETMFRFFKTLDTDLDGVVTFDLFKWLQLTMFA
Method in brief: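 Human calpain I fraction, Suc-LLVY-AMC substrate, at 25 °C in 50 mM Tris, 10 mM DTT with CaCl2, pH 7.2. Fluorescence read-out. IC50 is from percent inhibition versus inhibitor concentration.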

[6] = Inhibition of 20s constitutive proteasome beta 1 subunit caspase-like activity in rabbit erythrocytes using Z-LLE-betaNA as substrate incubated for 15 mins prior to substrate addition measured after 45 mins by fluorescence assay; type: cell-based, Oryctolagus cuniculus; method in brief: as §1
Oryctolagus cuniculus [7] = organism: Oryctolagus cuniculus; assay: Inhibition of 20s constitutive proteasome beta 2 subunit trypsin-like activity in rabbit erythrocytes using Boc-LRR-AMC as substrate at 100 uM incubated for 15 mins prior to substrate addition measured after 45 mins by fluorescence assay relative to control; type: cell-based; method in brief: as §2
Oryctolagus cuniculus [8] = organism: Oryctolagus cuniculus; assay: Inhibition of 20s constitutive proteasome beta 5 subunit chymotrypsin-like activity in rabbit erythrocytes using Suc-LLVY-AMC as substrate at 100 uM incubated for 15 mins prior to substrate addition measured after 45 mins by fluorescence assay relative to control; type: cell-based; method in brief: as §1
Oryctolagus cuniculus [9] = organism: Oryctolagus cuniculus; assay: Inhibition of 20s constitutive proteasome beta 2 subunit trypsin-like activity in rabbit erythrocytes using Boc-LRR-AMC as substrate at 50 uM incubated for 15 mins prior to substrate addition measured after 45 mins by fluorescence assay relative to control; type: cell-based; method in brief: as §2

| Compound | inhibition [3] | IC50 [4] | inhibition [5] | IC50 [1] | IC50 [6] | other results |
| --- | --- | --- | --- | --- | --- | --- |
| CC1(C)OC(=O)c2c1ccnc2S | inactive | Not Active | inactive |  |  | IC50 ([1]; read-out: IC50): 79 µM; inhibition (Oryctolagus cuniculus [2]): 48% |
| CC1(C)OC(=O)C(C(N)=O)=C1/C=C/c1ccccc1 | inactive | Not Active | inactive | Not Active | Not Active |  |
| CC1(C)OC(=O)c2c1ccnc2O | inactive | Not Active | inactive | Not Active |  | IC50 ([6]; read-out: IC50): 16.7 µM |
| C=C1c2c(ncn(CC(O)COc3ccccc3)c2=O)OC1(C)C (configuration not stated) |  | Not Active |  | Not Active | Not Active |  |
| Cc1sc2ncn(CCc3ccc(Cl)cc3)c(=O)c2c1C |  |  |  | Not Active | Not Active | IC50 ([4]; read-out: IC50): 56 µM |
| C=C1c2c(ncn(-c3ccc(Br)cc3)c2=O)OC1(C)C |  |  |  | Not Active | Not Active | inhibition (Oryctolagus cuniculus [7]): 29% |
| Cc1sc2ncn(CCCN3CCOCC3)c(=O)c2c1C |  |  |  | Not Active | Not Active | inhibition (Oryctolagus cuniculus [7]): 53% |
| CC1(C)OC(=O)c2c1ccnc2N1CCCCC1 | inactive | Not Active | inactive | Not Active |  | inhibition (Oryctolagus cuniculus [2]): 41.6% |
| C[C@@]12OC(=O)[C@]1([C@@H](O)[C@@H]1C=CCCC1)NC(=O)[C@@H]2CCCl [MARIZOMIB] |  |  |  |  |  | IC50 ([1]; read-out: IC50): 0.0026 µM; IC50 ([4]; read-out: IC50): 0.021 µM; IC50 ([6]; read-out: IC50): 0.46 µM |
| O=C1OC2(CCCCC2)c2ccnc(O)c21 | inactive | Not Active | inactive | Not Active |  | IC50 ([6]; read-out: IC50): 27.8 µM |
| O=c1c2c(-c3ccc(Cl)cc3)csc2ncn1CCc1ccccc1 |  |  |  | Not Active | Not Active | inhibition (Oryctolagus cuniculus [7]): 48% |
| C=C1c2c(ncn(CCCn3ccnc3)c2=O)OC1(C)C |  |  |  | Not Active |  | inhibition (Oryctolagus cuniculus [7]): 56%; IC50 ([6]; read-out: IC50): 47 µM |
| O=c1[nH]ccc2c1c(=O)oc1ccccc12 | inactive | Not Active | inactive | Not Active | Not Active |  |
| Cc1nccc2c1C(=O)OC2(C)C | inactive |  | inactive | Not Active | Not Active | IC50 ([4]; read-out: IC50): 88 µM |
| Cc1ccc(OCC(O)CNc2nccc3c2C(=O)OC3(C)C)cc1 (configuration not stated) | inactive |  | inactive |  | Not Active | IC50 ([4]; read-out: IC50): 60.8 µM; inhibition (Oryctolagus cuniculus [8]): 36.5% |
| C=C1c2c(nc[nH]c2=O)OC1(C)c1ccccc1 (configuration not stated) |  | Not Active |  | Not Active | Not Active |  |
| CC(N)C1=C(c2ccccc2)C(C)(C)OC1=O (configuration not stated) | inactive | Not Active | inactive | Not Active | Not Active |  |
| C=C1c2c(ncn(CC(O)CN3CCOCC3)c2=O)OC1(C)C (configuration not stated) |  | Not Active |  |  | Not Active | inhibition (Oryctolagus cuniculus [8]): 33% |
| CC1(C)OC(=O)C(C(N)=S)=C1c1ccccc1 | inactive | Not Active | inactive | Not Active | Not Active |  |
| O=c1c2c(-c3ccc(Cl)cc3)csc2ncn1CCc1ccc(F)cc1 |  |  |  | Not Active | Not Active | inhibition (Oryctolagus cuniculus [9]): 56% |
| CCOC(=O)C1=C(/C=C/N(C)C)C(C)(C)OC1=O | inactive | Not Active | inactive | Not Active | Not Active |  |

| Compound | inhibition [3] | IC50 [4] | inhibition [5] | IC50 [1] | IC50 [6] | other results |
| --- | --- | --- | --- | --- | --- | --- |
| C=C1c2c(nc[nH]c2=O)OC1(C)C |  |  |  | Not Active | Not Active | IC50 ([4]; read-out: IC50): 59 µM |
| C=C1c2c(ncn(CCCN3CCOCC3)c2=O)OC1(C)C |  |  |  | Not Active | Not Active | inhibition (Oryctolagus cuniculus [7]): 48% |
| Cc1sc2ncn(CCCn3ccnc3)c(=O)c2c1C |  |  |  | Not Active | Not Active | inhibition (Oryctolagus cuniculus [9]): 42% |
| C=C1c2c(ncn(CCO)c2=O)OC1(C)C |  | Not Active |  | Not Active | Not Active |  |
| CC12CCCC=C1c1c(nc[nH]c1=O)O2 (configuration not stated) |  | Not Active |  | Not Active | Not Active |  |
| Cc1sc2ncn(CCc3ccccc3)c(=O)c2c1C |  |  |  | Not Active | Not Active | inhibition (Oryctolagus cuniculus [7]): 42% |
| CC1(C)OC(=O)c2c1ccnc2N | inactive |  | inactive | Not Active |  | inhibition (Oryctolagus cuniculus [7]): 35%; IC50 ([6]; read-out: IC50): 7.9 µM |
| C=C1c2c(ncn(C)c2=O)OC12CCCCC2 |  | Not Active |  |  | Not Active | inhibition (Oryctolagus cuniculus [8]): 30% |
| CC1(C)OC(=O)c2c1ccnc2Nc1ccc(Cl)cc1 | inactive | Not Active | inactive |  |  | inhibition (Oryctolagus cuniculus [2]): 41.5%; inhibition (Oryctolagus cuniculus [8]): 24.5% |
| Cc1ccc(CCn2cnc3sc(C)c(C)c3c2=O)cc1 |  | Not Active |  | Not Active | Not Active |  |
| CC1(C)OC(=O)c2c1ccnc2NNC(N)=S | inactive |  | inactive |  |  | inhibition (Oryctolagus cuniculus [2]): 41%; inhibition (Oryctolagus cuniculus [8]): 26%; inhibition (Oryctolagus cuniculus [7]): 29% |
| CCC1(C)OC(=O)c2c1ccnc2N (configuration not stated) | inactive | Not Active | inactive |  |  | inhibition (Oryctolagus cuniculus [8]): 21.5%; IC50 ([6]; read-out: IC50): 7 µM |
| Cc1cc(=O)oc2cc[nH]c(=O)c12 | inactive |  | inactive |  | Not Active | IC50 ([1]; read-out: IC50): 29.4 µM; IC50 ([4]; read-out: IC50): 8.7 µM |
| CC1(C)OC(=O)c2c1ccnc2NCC(O)COc1ccccc1 (configuration not stated) | inactive | Not Active | inactive | Not Active |  | IC50 ([6]; read-out: IC50): 48.1 µM |
| Cc1nccc2c1C(=O)OC21CCCCC1 | inactive | Not Active | inactive | Not Active |  | IC50 ([6]; read-out: IC50): 16.1 µM |
| CC1(C)OC(=O)c2c1ccnc2NCC(O)COc1ccc(F)cc1 (configuration not stated) | inactive | Not Active | inactive |  | Not Active | inhibition (Oryctolagus cuniculus [8]): 29% |
| CC1(C)OC(=O)c2c1ccnc2NCC(O)COc1ccc(Cl)cc1 (configuration not stated) | inactive |  | inactive |  | Not Active | IC50 ([4]; read-out: IC50): 48.1 µM; inhibition (Oryctolagus cuniculus [8]): 63% |
| O=c1c2c(-c3ccc(Cl)cc3)csc2ncn1CCc1ccc(Cl)cc1 |  |  |  | Not Active | Not Active | inhibition (Oryctolagus cuniculus [7]): 52% |
| Nc1nccc2c1C(=O)OC21CCCCC1 | inactive | Not Active | inactive | Not Active |  | IC50 ([6]; read-out: IC50): 8.4 µM |
| O=C1OC2(CCCCC2)c2ccnc(S)c21 | inactive | Not Active | inactive |  |  | inhibition (Oryctolagus cuniculus [2]): 20%; inhibition (Oryctolagus cuniculus [8]): 52% |
